The values that follow come from PubChem BioAssay.

The source made the active and inactive calls.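 Rule for the calls, unless noted: active = visual image review flags a hit and inhibition of aggregation exceeds 20%; inconclusive = visual hit but inhibition at or below 20%; inactive = no hit on visual image review.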

Experiment [1] in a line: inhibitors of TNFa-induced NFkB p65 translocation, primary screen, imaging, HUVEC, MLSMR starter and 10KST1 sets (AID 438;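 active = inhibition above 20% together with a positive visual image hit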;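 note: compound added about 3h40 before a 20 min TNFalpha stimulation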;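 for inhibition: signal is the nuclear over cytoplasmic p65 intensity ratio per well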). Conditions: HUVEC TNFa-induced p65 nuclear translocation; cell count: measured here: nuclei count (cytotoxicity indicator), at 2.08 µM; inhibition: at 2 µM, stronger effect = higher value, 0% TNFa-plus-vehicle, 100% no-TNFa wells.
Experiment [2] is described as follows: inhibitors of mutant huntingtin aggregation, primary screen, imaging, exon1htt(103Q)mCFP cells, high-content imaging (AID 483).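 For nuclei count: percent of the per-plate median nuclei count of sample wells.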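 Note: compound exposure lasted 3 days before fixation.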 Particulars: exon1htt(103Q)mCFP cell line, aggregate imaging, at 2 µM; inhibition of aggregation: stronger effect = higher value; nuclei count: measured here: cell count, toxicity.
The nature of experiment [3]: inhibitors of E-selectin induction by TNFa, primary screen, imaging, HUVEC, immunofluorescence, MLSMR starter and 10KST1 sets (AID 487;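 active = visually confirmed hit in the image check and inhibition above 20%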;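 for inhibition: signal is fraction of cell area covered by stained E-selectin grains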;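 for nuclei count: 100% = median nuclei count of all wells on the same plate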). Conditions: HUVEC TNFalpha-induced E-selectin immunofluorescence imaging, at 2 µM; inhibition: stronger effect = higher value; nuclei count: measured here: cell number, toxicity.
Experiment [4] has as its target Voltage-gated potassium channel subunit beta-2 (Rattus norvegicus) (UniProt P62483). Description: KvBeta enzyme negative modulators, primary screen, biochemical, NADPH fluorescence (AID 622;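 active = fluorescence slope higher than the sample average by over 3 SD, cut at about -0.22 in these data, passing the limit was not always enough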;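 note: slope of raw intensity against log time taken from 70 to 1610 s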). Particulars: recombinant KvBeta, 4-cyanobenzaldehyde reduction, at 10 µM, stronger effect = higher value.
Experiment [5] has the same target. Briefly: KvBeta positive modulators, primary screen, biochemical, NADPH fluorescence (AID 623;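 active = NADPH fluorescence slope more negative than the mean of all samples by about 3 SD, 99.7% confidence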;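 note: fluorescence intensity change per second fitted from 20 to 320 s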). Particulars: Recombinant KvBeta, NADPH fluorescence decrease slope, 10 min; at 10 µM; stronger effect = lower value.
Experiment [6] deals with Muscarinic acetylcholine receptor M4 (Homo sapiens) (UniProt P08173). Description: compounds altering M4/GIRK thallium flux, either direction, primary screen, M4 allosteric agonist project, cell-based, HEK293 M4/GIRK, BTC-AM (AID 625;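 active = fluorescence slope after compound addition differing from the mean of all tested samples at 99.7% confidence, mostly higher but some lower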;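 note: thallium influx through GIRK channels coupled to M4 in HEK293 cells with BTC-AM dye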). Particulars: at 10 µM, actives lie on both sides. In short, it runs like this:
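assay system = HEK293 cells with M4 receptor and GIRK channels | medium = pH 7.3 thallium assay buffer | doses = 10 µM final, single point | timing = cells overnight at 37 °C, BTC-AM loading 1 h, reads 2 min total | signal = BTC-AM fluorescence, 1 Hz kinetic reads | read-out = post-addition slope, 15–24 s, of baseline-normalized fluorescence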

A short description of experiment [7]: inhibitors of Sendai virus-induced IRF3 signaling, primary screen, TLR/RLR signaling modifier project, cell-based, Sendai virus stimulus, luciferase, 10K MLSCN set (AID 602276;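 active = inhibition at or above 50% at 10 µM; inactive = inhibition below 50%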;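 note: firefly luciferase from ISG56 promoter only with Renilla not read in this screen; 0% = Sendai virus plus DMSO and 100% = medium plus DMSO without virus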). Conditions: HEK293 RL24 IRF3 luciferase reporter, at 10 µM, stronger effect = higher value. A general note: In a reporter assay the amount or activity of a reporter protein is the signal.
Experiment [8] can be described thus: inhibitors of poly I:C-induced TLR3 signaling, primary screen, cell-based, poly I:C stimulus, luciferase, 10K MLSCN set (AID 602277;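 active = inhibition of the reporter signal at or above 50%; inactive = inhibition below 50%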). Particulars: HEK293-TLR3 RL24 IRF3 luciferase reporter, at 10 µM, stronger effect = higher value.
Experiment [9] concerns the target Alpha-2C adrenergic receptor (Homo sapiens) (UniProt P18825). Briefly: modulators of alpha2C/GIRK thallium flux, primary screen, cell-based, HEK293 alpha2C/GIRK1/2 (AID 624;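 active = fluorescence slope after compound addition differing from the mean of all screened samples at 99.7% confidence, in either direction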;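 note: slope of fluorescence ratio to pre-addition baseline per second over 15 to 24 s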). Conditions: thallium flux BTC fluorescence, at 10 µM, actives lie on both sides.

Sequence of Muscarinic acetylcholine receptor M4 (Homo sapiens) (P08173 whole entry, looked up): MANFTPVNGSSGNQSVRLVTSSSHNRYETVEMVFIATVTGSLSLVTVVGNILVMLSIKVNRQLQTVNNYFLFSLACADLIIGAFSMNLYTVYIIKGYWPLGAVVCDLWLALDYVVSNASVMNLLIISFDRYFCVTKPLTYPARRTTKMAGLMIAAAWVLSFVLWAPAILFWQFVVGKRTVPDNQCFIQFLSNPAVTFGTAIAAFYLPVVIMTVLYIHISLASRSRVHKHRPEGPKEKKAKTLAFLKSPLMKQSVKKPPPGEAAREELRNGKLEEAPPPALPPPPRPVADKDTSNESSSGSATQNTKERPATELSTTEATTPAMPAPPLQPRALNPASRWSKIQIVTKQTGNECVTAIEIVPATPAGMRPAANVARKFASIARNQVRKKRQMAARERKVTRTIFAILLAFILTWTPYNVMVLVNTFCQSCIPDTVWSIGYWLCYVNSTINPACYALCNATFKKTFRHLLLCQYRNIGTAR
Sequence of Voltage-gated potassium channel subunit beta-2 (Rattus norvegicus) (P62483 whole entry, looked up): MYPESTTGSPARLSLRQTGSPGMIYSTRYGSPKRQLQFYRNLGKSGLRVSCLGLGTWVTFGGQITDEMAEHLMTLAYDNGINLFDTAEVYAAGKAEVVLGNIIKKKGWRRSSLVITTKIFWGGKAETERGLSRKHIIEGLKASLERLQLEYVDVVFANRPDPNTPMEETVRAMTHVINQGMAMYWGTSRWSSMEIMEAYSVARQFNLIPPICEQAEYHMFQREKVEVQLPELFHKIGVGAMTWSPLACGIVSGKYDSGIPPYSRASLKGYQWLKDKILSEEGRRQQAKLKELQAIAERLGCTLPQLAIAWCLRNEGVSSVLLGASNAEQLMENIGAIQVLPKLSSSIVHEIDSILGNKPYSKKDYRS
Sequence of Alpha-2C adrenergic receptor (Homo sapiens) (P18825 whole entry, looked up): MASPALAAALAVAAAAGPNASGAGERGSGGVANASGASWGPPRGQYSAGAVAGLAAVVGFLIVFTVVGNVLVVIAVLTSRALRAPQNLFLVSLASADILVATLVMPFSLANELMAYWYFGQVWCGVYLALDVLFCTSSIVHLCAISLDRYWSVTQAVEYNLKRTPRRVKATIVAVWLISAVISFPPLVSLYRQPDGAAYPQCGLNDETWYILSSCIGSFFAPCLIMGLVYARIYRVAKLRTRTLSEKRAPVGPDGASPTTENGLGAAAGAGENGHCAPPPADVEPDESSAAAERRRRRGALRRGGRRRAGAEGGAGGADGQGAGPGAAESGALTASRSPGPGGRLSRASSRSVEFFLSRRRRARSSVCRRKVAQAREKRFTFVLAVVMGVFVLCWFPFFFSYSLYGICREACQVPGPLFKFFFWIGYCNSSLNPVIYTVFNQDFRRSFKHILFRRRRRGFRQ

For `Cc1cc(NC(=O)CCC(=O)N(CCc2ccccc2)C(C(=O)NC2CCCC2)c2ccco2)no1` (configuration not stated), the cell count in experiment [1] was determined as 592. For the same compound, the inhibition in experiment [1] was -7.5% (inactive); in experiment [3] it was 6.8% (inactive); in experiment [7], 4.62% (inactive); in experiment [8] it was 19.1% (inactive). Moreover, the inhibition of aggregation in [2] is -11.5% (inactive). The nuclei count in experiment [2] stood at 102%; in experiment [3], 101%. The values for the fluorescence slope in [4] and in experiment [6] were -0.483 (inactive) and 0.00558 (inactive), respectively. For the same compound, the NADPH fluorescence slope in experiment [5] was 0.000137 (inactive).
As to `COC(=O)c1ccccc1NC(=O)C1CCCCC1C(=O)O` (configuration not stated), in experiment [1], the cell count was 266. The inhibition in [1] was 2.8% (inactive); in [3], -39.2% (inactive); in experiment [7], 12.8% (inactive); in experiment [8], 11.6% (inactive). Besides, the inhibition of aggregation in experiment [2] was 15.8% (inactive). Moreover, the nuclei count in [2] was 98.8%; in [3] it was 85.6%. Also, the results for the fluorescence slope in experiment [4] and in [6] were -0.556 (inactive) and 0.00471 (inactive), respectively. The NADPH fluorescence slope in experiment [5] is -2.1e-05 (inactive).
Consider `Cc1ncc(CO)c2c1OC(C)(C)OC2`, for which the cell count in experiment [1] was 373. Also, the inhibition in experiment [1] was 2.5% (inactive); in experiment [3] it was -39.2% (inactive); in experiment [7] it was 8.62% (inactive); in [8], 15.1% (inactive). The inhibition of aggregation in [2] is -26.3% (inactive). For the same compound, the nuclei count is 106% in experiment [2] and 97.7% in experiment [3]. Moreover, the fluorescence slope in [4] is -0.515 (inactive); in experiment [6] it was 0.00488 (inactive). Also, the NADPH fluorescence slope in experiment [5] is -0.0002 (inactive).
For the compound `COc1cc(OC)cc(C(=O)NCc2n[nH]c(=S)n2-c2ccccc2OC)c1`, the cell count in experiment [1] turned out to be 385. Further, the inhibition is 0% (inactive) in experiment [1], -29.2% (inactive) in experiment [3], 7.57% (inactive) in [7] and 6.78% (inactive) in experiment [8]. Also, in experiment [2], the inhibition of aggregation was -6.2% (inactive). Besides, the nuclei count stood at 112% in [2] and 83% in experiment [3]. In addition, the fluorescence slope was -0.329 (inactive) in [4] and 0.00633 (inactive) in experiment [6]. The NADPH fluorescence slope in experiment [5] was -6.5e-05 (inactive).
With `Clc1ccc(Cl)c(-c2nn3c(COc4ccccc4)nnc3s2)c1`, the cell count in [1] came to 678. In addition, the inhibition in experiment [1] was -5% (inactive); in experiment [3], -81.1% (inactive); in experiment [7], 23.3% (inactive); in experiment [8], 23.2% (inactive). The inhibition of aggregation in [2] is -9.4% (inactive). Also, the nuclei count worked out at 104% in [2] and 139% in [3]. Also, the fluorescence slope in experiment [4] is -0.546 (inactive); in experiment [6], 0.00451 (inactive). Besides, in experiment [5], the NADPH fluorescence slope was -2.8e-05 (inactive).
Consider `CCOC(=O)c1ccccc1NC(=O)COC(=O)C1=COCCO1`, for which, in [1], the cell count worked out at 595. The inhibition in experiment [1] was -3.1% (inactive); in [3] it was -92% (inactive); in experiment [7] it was 15.1% (inactive); in [8], 2.55% (inactive). In addition, the inhibition of aggregation in experiment [2] is 14% (inactive). The nuclei count in [2] turned out to be 61.5%; in experiment [3], 95.5%. For the same compound, the results for the fluorescence slope in experiment [4] and in [6] were -0.286 (inactive) and 0.00593 (inactive), respectively. In addition, the NADPH fluorescence slope in experiment [5] is -3.3e-05 (inactive).
As to `Cc1ccc(C)c(-c2nc3ccc(N)cc3[nH]2)c1`, the cell count in experiment [1] was found to be 340. For the same compound, the inhibition in [1] was 3.9% (inactive); in [3], -114% (inactive); in experiment [7], 15.4% (inactive); in experiment [8] it was -9.14% (inactive). Moreover, the inhibition of aggregation in [2] is 30.3% (inactive). Moreover, the nuclei count was determined as 77.7% in experiment [2] and 100% in [3]. Besides, the fluorescence slope in experiment [4] was -0.0465 (active); in [6], 0.00338 (inactive). Also, the NADPH fluorescence slope in [5] was -3.5e-05 (inactive).
As to `O=C(Nc1ccc2c(c1)OCO2)c1nn(-c2ccccc2)c(=O)c2ccccc12`, the cell count in experiment [1] was 417. In addition, the inhibition in experiment [1] was 7.1% (inactive); in [7], 13.5% (inactive); in [8] it was 11.4% (inactive). In addition, the inhibition of aggregation in experiment [2] is -7.3% (inactive). For the same compound, the nuclei count in [2] stood at 93.9%; in experiment [3] it was 150%. Also, the fluorescence slope in [4] is -0.621 (inactive). For the same compound, in [5], the NADPH fluorescence slope is 2e-05 (inactive). Moreover, in experiment [9], the slope was 0.00664 (inactive).
Regarding `CCOc1ccccc1NC(=O)C1CCCN1C(=O)OCc1ccccc1` (configuration not stated), in experiment [1], the cell count worked out at 438. The inhibition in experiment [1] was 6% (inactive); in experiment [3], -406% (inactive); in experiment [7], 4.99% (inactive); in experiment [8], 7.18% (inactive). Also, the inhibition of aggregation in [2] was -8.5% (inactive). The nuclei count in [2] came out at 103%; in [3] it was 152%. Besides, the fluorescence slope is -0.544 (inactive) in experiment [4] and 0.0063 (inactive) in experiment [6]. Also, the NADPH fluorescence slope in experiment [5] was -4.2e-05 (inactive).
Take `COc1ccc(CN2C(=O)c3cccnc3C2Nc2cc(Cl)ccc2OC)cc1` (configuration not stated): the cell count in [1] was 482. Also, the inhibition in experiment [1] was 3% (inactive); in experiment [3] it was -26.9% (inactive); in experiment [7], -6.43% (inactive); in experiment [8] it was -6.33% (inactive). Further, the inhibition of aggregation in experiment [2] was 0.1% (inactive). The nuclei count stood at 105% in experiment [2] and 112% in experiment [3]. The values for the fluorescence slope in [4] and in [6] were -0.445 (inactive) and 0.00665 (inactive), respectively. Also, the NADPH fluorescence slope in [5] was 0.00011 (inactive).
As for `COC(=O)c1[nH]c2cc(OC)ccc2c1NC(=O)CN1CCOCC1`, the cell count in experiment [1] came out at 346. Also, the inhibition is 1.4% (inactive) in experiment [1], -117% (inactive) in [3], 13.1% (inactive) in experiment [7] and 7.58% (inactive) in [8]. Also, the inhibition of aggregation in experiment [2] is -17.1% (inactive). Besides, the nuclei count worked out at 105% in experiment [2] and 117% in experiment [3]. Further, the fluorescence slope in experiment [4] is -0.535 (inactive); in experiment [6], 0.00517 (inactive). Moreover, the NADPH fluorescence slope in [5] is -1.7e-05 (inactive).
On to `CCC(=O)N1CCc2cc(Br)cc(S(=O)(=O)C3(C(=O)OC)CC3)c21`, for which the cell count in [1] amounted to 469. Besides, the inhibition in [1] was 2.5% (inactive); in experiment [3] it was 3.4% (inactive); in experiment [7], 17% (inactive); in experiment [8], 18% (inactive). Moreover, the inhibition of aggregation in [2] was -5.1% (inactive). Besides, the nuclei count in experiment [2] amounted to 98.8%; in experiment [3], 97.1%. Also, the fluorescence slope in [4] was -0.554 (inactive); in [6] it was 0.00618 (inactive). The NADPH fluorescence slope in experiment [5] is -3.7e-05 (inactive).
On to `Cc1cc2cc(CNC(=O)c3ccc4c(c3)OCO4)ccc2[nH]1`, for which the cell count in [1] turned out to be 442. Further, the inhibition is 2.9% (inactive) in experiment [1], -10.5% (inactive) in experiment [7] and -25.2% (inactive) in experiment [8]. In addition, the inhibition of aggregation in [2] is 0.1% (inactive). For the same compound, the nuclei count in experiment [2] worked out at 106%; in [3], 150%. Further, the fluorescence slope in experiment [4] is -0.503 (inactive). Further, in experiment [5], the NADPH fluorescence slope is -1.1e-05 (inactive). Moreover, the slope in experiment [9] was 0.00502 (inactive).
For `O=C1c2ccccc2C(=O)N1Cc1nc2ccccc2c(=O)n1CCN1CCOCC1`, the cell count in experiment [1] was determined as 383. For the same compound, the inhibition in experiment [1] was -10.3% (inactive); in experiment [3] it was -48.6% (inactive); in experiment [7], 14.9% (inactive); in experiment [8], 12.8% (inactive). The inhibition of aggregation in experiment [2] is -11.3% (inactive). Besides, the nuclei count was 85.7% in experiment [2] and 160% in experiment [3]. In addition, the fluorescence slope in experiment [4] is -0.521 (inactive); in experiment [6], 0.0047 (inactive). Moreover, the NADPH fluorescence slope in experiment [5] is 1.6e-05 (inactive).

Usually inhibition stands for the relative decrease from the control value, in per cent.
